Experimental findings from PubChem BioAssay AID1229 (Sanford-Burnham Center for Chemical Genomics, 2008) are described below.

The campaign covered roughly 190,000 compounds. About 10 (0.005%) were called active. Only a selection was taken, and actives are over-represented in it overall. Values without a mark were called inactive.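 How the source made its calls: active means diaphorase activity raised at least twofold by the compound at 20 µM; inactive means activation factor below 2.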

The experiment in a line: compounds boosting diaphorase resazurin reduction – biochemical, uHTS, resorufin fluorescence, counter-screen for diaphorase-coupled primary assays, primary screen (AID 1229). As to conditions: Diaphorase/resazurin coupled assay, 16 min, at 20 µM, hits give high values, 1 = vehicle wells, 0 = NADH-free wells. The method in brief:
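System – purified diaphorase enzyme from Clostridium kluyveri · Input – enzyme 0.07 U/mL final · Also added – final NADH 0.114 mM, resazurin 0.1 mM · Measured by – fluorescence of resorufin, 544 nm excitation, 590 nm emission · Timing – 16 min enzyme reaction, ambient temperature · Measure – resorufin increase flagging diaphorase activators or reducers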
(In general: The colour change of resazurin is a common sign of viable cells or microbes.)
For the compound `O=C1c2ccccc2C(=O)N1CCC(O)C[N+](=O)[O-]` (stereo not given), the activation factor was 1. With `O=C(c1ccc2c(c1)N(Cc1ccc(F)cc1)C(=O)c1ccccc1S2(=O)=O)N1CCN(c2ccccn2)CC1` the figure was 0.8; with `CC(=O)NCCn1c(SCC(=O)Nc2ccc(C)cc2)nc2ccccc2c1=O`, 0.9.

`C/C(=N\NS(=O)(=O)c1ccc(Cl)cc1)c1ccc(NC(=O)c2ccco2)cc1`: the activation factor was 0.8. In the case of `CC(C)(C)OC(=O)N/N=C/c1cn(-c2ccccc2)nc1-c1cccnc1` it was 1; in that of `CN(Cc1ccc2nsnc2c1)Cc1nc(Cc2cccc(F)c2)no1`, 0.8. With `COc1ccc(CNC(=O)CN2CCC(n3nnc4cc(F)ccc43)CC2)cc1` the figure was 0.8; with `NC1=NC(=O)C(Cc2cccc(Cl)c2Cl)S1` (stereo not given), 1; with `Cc1ccc(S(=O)(=O)N(CC(=O)NN=C2CCN(C)CC2)c2ccc(F)cc2)cc1`, 0.9.

Turning to `COc1ccc(N2CCN(C(=O)/C(C#N)=C/c3ccccc3)CC2)cc1`, the activation factor is 1. In the case of `Cc1ccc(OCCOCCOc2ccc(Br)cc2/C=N\NC(=O)c2ccncc2)cc1` it was 0.8; in that of `CCOC(=O)C(C)Sc1nnc(CSc2nc3nc(C)cc(C)n3n2)o1` (stereo not given), 1; in that of `Cc1cc(C)n2nc(SCC(N)=O)nc2n1`, 1. With `CCCN(CC(=O)Nc1ccc(OC)c(OC)c1)CC(=O)Nc1ccc(F)c(F)c1F` the figure was 0.9; with `S=C(Cc1ccc(Cl)cc1)N1CCOCC1`, 1; with `Cc1ccc(NC2=C(Cl)C(=O)OC2OC(=O)c2ccccc2C)cc1` (stereo not given), 0.9. In the case of `NC(N)=N/N=C/c1ccc(OCc2ccc(Cl)cc2Cl)cc1`, the activation factor was 2.2 (active). In the case of `Cc1ccccc1CN1C[C@@H]2C[C@@H](c3ccc4nsnc4c3)N3CCC[C@@]23C1=O` it was 0.8.

For `CC(=O)Nc1ccc(-c2csc(NC=C3C(=O)OC(C)(C)OC3=O)n2)cc1`, the activation factor was 0.9. As to `COC(=O)CCc1sc(Nc2ccc(Br)cc2)nc1-c1ccc(OC)cc1`, the activation factor was 0.8. With `CC1CCCCC1NC(=O)COC(=O)Cc1ccc(Br)cc1` (stereo not given), the activation factor was 0.9. In the case of `Cc1cc(NS(=O)(=O)c2ccc(NC(=O)c3cccc(OC(F)F)c3)cc2)nc(C)n1`, the activation factor was 1. For `Cc1ccnc(NC(=O)CCC(=O)N(CC(=O)NCCc2ccccc2)Cc2cccs2)c1`, the activation factor was 1. For `CCn1c(COc2c(C)cccc2C)nnc1SCc1nc2ccccc2c(=O)[nH]1`, the activation factor is 0.7. In the case of `O=C(CCC(=O)NNc1nc2ccccc2c2nc(-c3ccccc3)nn12)NCCCN1CCCC1=O` it was 0.8; in that of `CCn1cc(-c2cc(C(=O)O)on2)c(C)n1`, 0.9.

In the case of `CNC(=O)c1ccc(NC(=O)c2cccc(C(F)(F)F)c2)cc1`, the activation factor was 0.9. Turning to `COc1ccc(CCNC(=O)CSc2nc3[nH]ncc3c(=O)n2-c2cccc(C(F)(F)F)c2)cc1OC`, the activation factor is 0.9. In the case of `CC(=O)Nc1ccc(S(=O)(=O)Nc2ccc(-c3ccc4nnc(C)n4n3)cc2)cc1` it was 1.1; in that of `Cc1cccc(-n2c(=O)c3c(C)c(C)sc3n(CC(N)=O)c2=O)c1`, 1.1; in that of `CSc1cc(C)[nH]c(=O)n1`, 0.9.

Consider `CCOC(=O)C/C(C)=N\Nc1ccc([N+](=O)[O-])cc1[N+](=O)[O-]`, for which the activation factor is 0.9. On to `CC(C)CNC(=O)/C=C/C(=O)O`, for which the activation factor is 1.

As for `CNC(=S)NNC(=O)c1cccn(Cc2ccccc2)c1=O`, the activation factor was 1.

For the compound `COc1cccc(CNC(=O)c2n[nH]c3ccccc23)c1`, the activation factor was 1.

For the compound `Cc1cc(Cl)ccc1NC(=S)NCCCN1CCCC1=O`, the activation factor is 1. In the case of `CCCCOc1ccc(C(=O)N/C(=C/C=C/c2ccccc2)C(=O)N2CCOCC2)cc1` it was 0.8. In the case of `O=C(Nc1ccc(F)cc1)N1CCN(c2ccc(F)cc2)CC1` it was 0.9; in that of `O=C(NNC(=S)Nc1ccccc1)c1cccc(S(=O)(=O)N2CCOCC2)c1`, 0.9. As for `Cc1cccc(-n2c(Cc3cc(=O)[nH]c(=O)[nH]3)nnc2SCC(=O)Nc2cccc(C(F)(F)F)c2)c1`, the activation factor was 1. Turning to `CCOc1ccc(C(C)=O)cc1COC(=O)c1cnc(Cl)c(Cl)c1`, the activation factor is 0.8. With `CCN(CC)CCOCCOc1ccc(Cl)c2ccccc12`, the activation factor was 0.8. In the case of `C/C(=N\NC(=O)CNC(=O)C(c1ccccc1)c1ccccc1)c1ccc(C)cc1` it was 0.9.

With `CCCCn1nc(C(=O)Nc2ccc(S(=O)(=O)Nc3ncccn3)cc2)c2ccccc2c1=O`, the activation factor is 0.9.

Take `CCC1S/C(=N/N=C/c2ccco2)NC1=O` (stereo not given): the activation factor was 0.9.

For `CCCN=C1NC(=O)C(CC(=O)NCCc2ccc(OC)c(OC)c2)S1` (stereo not given), the activation factor was 0.9. With `Cc1c(C2=CCN(S(=O)(=O)c3ccc(Cl)cc3)CC2)c2ccccc2n1C` the figure was 0.9; with `NS(=O)(=O)c1ccc(NC(=S)NNC(=O)c2cccs2)cc1`, 0.8. With `O=C(NCCCn1ccnc1)c1cc(-c2ccccc2)on1` the figure was 1; with `CCN(CC(=O)NCCc1ccccc1)S(=O)(=O)c1ccccc1`, 1; with `O=C1NCC(=O)N(Cc2ccccc2)/C1=C/c1ccccc1`, 1.

Regarding `O=c1cc(CO)oc(C(Nc2cccc(C(F)(F)F)c2)c2ccccn2)c1O` (stereo not given), the activation factor is 0.7. In the case of `Cc1ccc(C(=O)OC(C)CN2CCOCC2)cc1` (stereo not given) it was 1; in that of `CO/N=C(\N)c1ccc([N+](=O)[O-])cc1`, 0.9. In the case of `Cc1cccc(C)c1NC(=O)CNC(=O)Cc1ccc(Br)cc1` it was 0.9; in that of `O=C(Nc1ccc2c(c1)OCO2)c1sc2cc(Cl)ccc2c1Cl`, 1. With `Cc1cccc(NC(=O)Nc2ccc3c(c2)OCO3)n1` the figure was 0.8; with `Cc1cccc(C(=O)OCC(=O)NCC(C)C)c1O`, 0.9; with `CNc1[nH]ncc1[N+](=O)[O-]`, 1. Consider `O=C1CC(=O)Nc2cc(S(=O)(=O)N3CCN(c4cccc(C(F)(F)F)c4)CC3)ccc2N1`, for which the activation factor is 1. In the case of `O=C(NC(=S)Nc1ccc(S(=O)(=O)Nc2ncccn2)cc1)c1cccc(Br)c1` it was 0.9; in that of `O=C(O)COc1ccc(/C=N/O)cc1Br`, 0.9. In the case of `O=C(COC(=O)c1ccc(Cl)nc1)NCc1ccc2c(c1)OCO2`, the activation factor is 1.

For `Cc1ccc(/C(N)=N/OC(=O)COc2ccc(Cl)c(C)c2)cc1`, the activation factor was 0.9. In the case of `NC1=NN(c2cccc(C(=O)O)c2)C(=O)C1` it was 0.9; in that of `COc1cccc(-n2nc(C(=O)N3CCN(Cc4ccccc4)CC3)c3ccccc3c2=O)c1`, 0.8; in that of `Oc1c(Br)cccc1/C=N/Nc1c(F)c(F)c(F)c(F)c1F`, 1. In the case of `O=C(/C=C/c1ccc2c(c1)OCO2)NCc1cn2cc(Cl)ccc2n1` it was 1.1. As for `O=C(NC1CCCC1)C(c1ccc(N2CCOCC2)cc1)N(C(=O)c1ccco1)c1ccccc1F` (stereo not given), the activation factor was 0.9. In the case of `C=C(C)c1cccc(C(C)(C)NC(=O)NC2CCCC2)c1` it was 0.9. With `CCN(CC)CCNCc1ccc(OCc2ccc(Cl)nc2)c(OC)c1` the figure was 1.1; with `CC(=O)N(CN1C(=O)C2C3C=CC(C3)C2C1=O)c1cccc(Cl)c1` (stereo not given), 1.1.

As to `O=C(Nc1ccccc1Cc1ccccc1)c1ccc2c(c1)SC1=NS(=O)(=O)CCN12`, the activation factor was 0.9. With `CC1CN(S(=O)(=O)c2ccc(C(=O)NN3CCN(C)CC3)cc2)CC(C)O1` (stereo not given) the figure was 0.9; with `O=C(/C(=C/c1cccc(Cl)c1)c1nc2ccccc2[nH]1)c1ccccc1`, 0.9. With `C=CCn1c(COc2ccc(F)cc2)nnc1SCC(=O)Nc1cccc(S(N)(=O)=O)c1`, the activation factor is 1.1. In the case of `O=S1(=O)CC/C(=N\Nc2ccc(F)cc2)c2ccsc21` it was 0.9; in that of `COc1ccc(C)cc1Nc1nc(-c2c(C)[nH]c3ccccc23)cs1`, 0.9. Take `O=[N+]([O-])c1ccccc1SNc1ccccn1`: the activation factor is 0.8. For `Cc1ccc(NC(=O)Nc2ccccc2)c(Br)c1`, the activation factor was 0.9. With `Cc1cc(C)cc(OCC(=O)NNC(=O)CCN2C(=O)c3ccccc3C2=O)c1` the figure was 0.9. With `Cc1ccccc1C(CC(=O)c1cccs1)C(C#N)C#N` (stereo not given) the figure was 0.9; with `CCOC(=O)C(CC)/C(C)=N\NC(=O)c1cccc(C)c1` (stereo not given), 0.9; with `Cc1ccc(N(Cc2cc3ccccc3[nH]c2=O)C(=O)c2cccs2)cc1`, 0.9. As for `CN1CCNC(=O)C1CC(=O)N1CC=C(c2ccc(F)cc2)CC1` (stereo not given), the activation factor is 0.9.

On to `CC(=O)C1=C(O)C(=O)N(c2cccnc2)C1c1ccc([N+](=O)[O-])cc1` (stereo not given), for which the activation factor was 0.9. With `CCn1c(SCC(=O)Nc2ccc(C)cc2)nc2nc3c(cc2c1=O)CCCC3` the figure was 0.9; with `COCC1CCCN(Cc2cn[nH]c2-c2cc3ccccc3o2)C1` (stereo not given), 0.9; with `CC(C(=O)O)n1cnc2sc3c(c2c1=O)CCCC3` (stereo not given), 0.9. With `COC(=O)CC1=NN(c2ccccc2)C(=O)C1` the figure was 1.1; with `COC(=O)C1=NNC2(c3ccc(C)cc3)C(=O)N(c3cccc(C)c3C)C(=O)C12` (stereo not given), 0.9; with `COc1ccc(OC)c(S(=O)(=O)NCCC(C)C)c1`, 1.1. With `CCOc1ccc(OCc2cccc(C(=O)N(CC)CC)c2)cc1` the figure was 0.8; with `CCOC(=O)C1CCN(C(=O)c2ccccc2N(C)S(=O)(=O)c2ccccc2)CC1`, 1. On to `N/C(=N\OC(=O)CCc1ccccc1)c1cccnc1`, for which the activation factor is 1. On to `CCOc1ccc(C(=O)NC(=S)Nc2ccc(N3CCOCC3)c(Cl)c2)cc1[N+](=O)[O-]`, for which the activation factor was 0.8. Turning to `O=C(CSc1ccc(-c2ccccc2)nn1)NCC1CCCO1` (stereo not given), the activation factor was 1.1. Take `CC1=C[C@H]2Cc3cc(C)cc(C)c3S(=O)(=O)[C@@H]2C=C1`: the activation factor is 0.9. With `CC(C)(C)CC(C)(C)NCC(O)COCCOc1ccc(Br)cc1` (stereo not given) the figure was 0.9. In the case of `CCSc1nc(C)c(CCOc2cccc(C)c2)c(=O)[nH]1` it was 1.
